Most compounds without a hit are left out; they make up all but 4% or so of the library.
TAAR1 antagonist – human TAAR1 antagonists, primary screen, Fluo-8 calcium fluorescence, CHO RD-HGA16 cells; Trace amine-associated receptor 1 (Homo sapiens), Q96RJ0; antagonist; inhibition, % at 3 µM; 1.5% of 360,000 active; AID 624466, 2012;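 active = inhibition above a per-plate cutoff, the mean inhibition of test compounds on that plate plus 3 SD, cut at about 49% in these data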;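 note: 0% = DMSO plus EC80 beta-PEA response and 100% = DMSO alone without agonist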
Target sequence (Q96RJ0 whole entry, looked up): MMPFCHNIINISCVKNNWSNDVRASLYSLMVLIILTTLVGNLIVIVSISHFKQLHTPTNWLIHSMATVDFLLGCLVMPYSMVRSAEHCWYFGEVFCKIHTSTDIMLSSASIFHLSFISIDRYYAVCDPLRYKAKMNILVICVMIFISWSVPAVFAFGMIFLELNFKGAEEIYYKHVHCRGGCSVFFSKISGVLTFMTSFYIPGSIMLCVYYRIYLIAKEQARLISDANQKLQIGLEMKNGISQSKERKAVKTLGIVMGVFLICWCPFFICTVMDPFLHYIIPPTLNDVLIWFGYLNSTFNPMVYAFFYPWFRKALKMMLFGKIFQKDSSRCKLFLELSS
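Test system – hTAAR1-expressing CHO RD-HGA16 cells, Gα16-coupled · Also added – β-PEA at EC80 concentration, post-compound challenge · Compound – 3 µM, single point · Incubation – dye loading 75 min at 37 °C, then 30 min room temperature · Measured by – Fluo-8 intracellular calcium dye fluorescence, real-time kinetic reads · Benchmarks – vehicle and agonist controls · Replicates – singlicate, one well per test compound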
OX1R antag-1 – antagonists of human orexin 1 receptor (OX1R) | inhibition, % at 6.6 µM | AID 485270, 2010 | 1.8% of 330,000 active | OX1R-expressing cells, FRET antagonist read-out; in the data active = inhibition mostly above about 38%, no sharp cut-off; inactive = mostly below about 40%;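 note: 0% = agonist challenge alone and 100% = reference antagonist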
TAAR1 ag – human TAAR1 agonists, primary screen, Fluo-8 calcium fluorescence, CHO RD-HGA16 cells. Trace amine-associated receptor 1 (Homo sapiens), Q96RJ0. vehicle wells 0%, saturating PEA agonist 100%. activation, % at 3 µM. 0.99% of 360,000 active;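 active = activation above the mean activation of all test compounds in the run plus 3 SD, cut at about 38% in these data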
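Test system: RD-HGA16 (CHO) cells co-expressing Gα16 and hTAAR1; dosing: one-point dosing at 3 µM (nominal); timing: 17-24 h seeding, 75 min 37 °C dye, 30 min RT; signal: kinetic Fluo-8 calcium fluorescence; read-out basis: % activation relative to PEA EC100 response; controls: DMSO and PEA EC100; replicates: n 1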
CHO parental Ca – ATP-evoked calcium signal inhibitors, parental CHO, primary screen, counter-screen for OX1R antagonist project, cell-based, fluorescence, Fluo-8 calcium dye; 0.63% of 330,000 active; parental CHO-K1, ATP-induced calcium, Fluo-8 fluorescence; inhibition, % at 5.6 µM;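 active = inhibition above that plate's mean sample inhibition plus 3 SD, cut at about 26% in these data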;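 note: 0% = ATP-challenged DMSO wells and 100% = DMSO wells without ATP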
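Material: Parental CHO cells | Reagent: ATP | Compound dosing: Single nominal dose of 5.6 µM per compound | Detection: Intracellular calcium via Fluo-8 no-wash fluorescent dye | Read-out: % inhibition of ATP-induced calcium mobilization | Benchmarks: Low control ATP plus DMSO, high control DMSO only | Replicates: Singlicate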
OX1R antag-2 – OX1R (HCRTR1) antagonists, primary screen, fluorescence, CHO/OX1R cells, Fluo-8 calcium, orexin A; Orexin/Hypocretin receptor type 1 (Homo sapiens), O43613; Fluo-8 calcium fluorescence; inhibition, % at 5 µM; 0.43% of 330,000 active; AID 434989, 2010;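 active = inhibition above its plate's threshold, mean inhibition of all tested compounds on the plate plus 3 SD, cut at about 37% in these data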;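 note: 0% = orexin A challenge wells and 100% = SB-334867-A antagonist wells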
NTR1 agonist – agonists of human NTR1, primary screen, imaging, U2OS cells, beta-arrestin-GFP, high content; Neurotensin receptor type 1 (Homo sapiens), P30989; NTR1-U2OS beta-arrestin-GFP spot imaging, agonist mode; 0.17% of 330,000 active; activation, % at 20 µM;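 active = activation at or above 40% of the spot to cytoplasm intensity ratio, with at least 20 cells analyzed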;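 note: 0% = DMSO without peptide and 100% = 100 nM NTR1 peptide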
Target sequence (P30989 whole entry, looked up): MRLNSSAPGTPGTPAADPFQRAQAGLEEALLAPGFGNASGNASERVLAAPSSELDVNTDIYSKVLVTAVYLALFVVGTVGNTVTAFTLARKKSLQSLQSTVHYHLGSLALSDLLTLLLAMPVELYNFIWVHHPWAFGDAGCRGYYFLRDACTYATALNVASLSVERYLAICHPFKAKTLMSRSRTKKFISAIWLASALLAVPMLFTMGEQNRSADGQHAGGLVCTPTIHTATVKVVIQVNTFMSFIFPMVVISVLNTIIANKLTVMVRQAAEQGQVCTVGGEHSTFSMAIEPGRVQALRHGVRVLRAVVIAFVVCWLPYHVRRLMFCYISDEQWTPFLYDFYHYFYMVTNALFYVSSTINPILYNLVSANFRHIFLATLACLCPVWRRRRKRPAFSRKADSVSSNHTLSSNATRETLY
TAAR1 nonsel count – nonselective antagonists in TAAR1 counter-screen cells, counter-screen for hTAAR1 antagonist project, cell-based, fluorescence, calcium; counterscreen cell line, antagonist mode; AID 651780, 2012; 77% of 2,400 active; shares compounds with TAAR1 antagonist; inhibition, % at 3 µM; in the data active = inhibition above about 22%;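 note: CHO-Ga16 host cells stimulated with ATP at an EC80 level; 0% = agonist EC80 plus vehicle and 100% = vehicle without agonist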
TAAR1 ant conf – human TAAR1 antagonists, retest of hits, confirmation, cell-based, fluorescence; AID 651785, 2012; 40% of 2,400 active; shares compounds with TAAR1 antagonist; TAAR1-expressing cells, fluorescence antagonist read-out; inhibition, % at 3 µM; in the data active = inhibition above about 49%;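 note: CHO-Ga16 host cells challenged with agonist PEA near its EC80; 0% = agonist at EC80 plus vehicle and 100% = vehicle with no agonist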
Ga16 nonsel ag – calcium activation in Ga16-expressing cells, counter-screen for TAAR1 antagonist project, cell-based, fluorescence; activation, % at 3 µM; shares compounds with TAAR1 antagonist; AID 651953, 2012; agonist counterscreen; 18% of 2,400 active; in the data active = activation above about 12%;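 note: 0% = vehicle wells and 100% = saturating stimulus response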
TAAR1 ag counter – TAAR1 activation by candidate antagonists – cell-based, fluorescence, counter-screen for TAAR1 antagonist project | 2% of 2,400 active | hTAAR1 cell line, agonist mode | activation, % at 3 µM | shares compounds with TAAR1 antagonist; in the data active = activation above about 37%;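 note: CHO cells stably expressing TAAR1 with calcium dye readout; 0% = DMSO vehicle and 100% = full agonist response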
* hit, by the source's call; / = no result shown.

SMILES	TAAR1 antagonist	OX1R antag-1	TAAR1 ag	CHO parental Ca	OX1R antag-2	NTR1 agonist	TAAR1 nonsel count	TAAR1 ant conf	Ga16 nonsel ag	TAAR1 ag counter
COc1ccc(/C=N/NC(=O)c2cccc([N+](=O)[O-])c2)cc1OS(=O)(=O)c1ccc(C)cc1	14.1	32.6	7.0	-5.7	-3.3	1.2	/	/	/	/
CCOC(=O)/C(C#N)=C(C)/C=C1\Sc2ccccc2N1CC	56.3*	37.3	1.8	-8.0	-5.9	2.0	22.1*	23.6	17.7*	16.4
Cc1cccc(NC(=O)c2cc(-c3ccccn3)nc3ccccc23)c1C	70.3*	5.5	7.7	-23.3	-11.0	1.0	33.9*	56.0*	10.6	8.3
CSc1sccc1/C=C(/C#N)C(=O)c1ccco1	50.1*	4.9	3.5	-4.5	-29.5	0.9	32.9*	57.0*	7.4	10.2
COCCCNC(=O)/C(C#N)=C/c1c(N2CCN(c3ccccc3)CC2)nc2c(C)cccn2c1=O	50.5*	23.9	11.1	-26.6	-8.4	3.4	19.3	36.3	6.5	6.1
Cc1ccc(C)c(N2CCN(C(=O)CCS(=O)(=O)c3ccc4c(c3)NC(=O)CO4)CC2)c1	85.3*	23.9	17.6	56.7*	65.7*	1.5	43.0*	56.8*	14.7*	13.4
Cn1nc(C(=O)N2CCc3ccccc3C2)c2ccccc2c1=O	-6.9	10.0	6.5	-7.5	-8.1	0.0	/	/	/	/
CCCCNc1c(-c2ccc(OC)c(SC3CCCCC3)c2)nc2cc(C)ccn12	84.3*	25.0	9.0	10.0	-18.4	7.4	40.1*	48.7*	4.2	10.2
CC(C)(C)OC(=O)CNC(=O)c1[nH]cnc1C(=O)NCCCCCNC(=O)OC(C)(C)C	68.4*	26.2	28.9	2.7	-11.3	10.4	40.5*	59.9*	15.5*	16.0
NS(=O)(=O)c1ccc(CCNC(=O)c2ccncc2)cc1	-3.2	4.5	-0.8	3.4	-48.0	-0.8	/	/	/	/
Cc1cccc(N(C(=O)c2snc(C(N)=O)c2N)C(C(=O)NC2CCCC2)c2ccncc2)c1 (stereo unspecified)	-4.7	9.7	-6.1	-26.1	-39.5	-0.8	/	/	/	/
O=C(CC(c1ccccc1)c1cc(Br)ccc1O)NCCCN1CCOCC1 (stereo unspecified)	-9.1	11.1	3.5	-17.2	-22.7	0.5	/	/	/	/
Cc1cc(C)nc(N2CCN(C(=O)CCC(=O)Nc3nnc(C(C)C)s3)CC2)n1	5.6	3.3	8.0	-13.5	-29.8	1.6	/	/	/	/
COc1ccc(-c2ccc(C(=O)NCC3CCOCC3)c3occc23)c(C)c1	59.4*	/	5.9	/	/	/	32.2*	58.1*	9.4	11.8
COc1ccccc1N1CCN(C(=O)c2oc3ccc(F)cc3c2C)CC1	53.5*	4.9	12.2	-8.2	-11.2	-2.6	26.4*	50.7*	7.5	7.0
CC(=O)NC(CC(=O)O)c1ccc([N+](=O)[O-])cc1 (stereo unspecified)	3.6	20.6	3.9	-8.7	-6.6	-0.4	/	/	/	/
COc1ccc(S(N)(=O)=O)cc1N(C)S(=O)(=O)c1ccccc1	11.3	51.5	6.9	-5.5	-6.2	-1.2	/	/	/	/
C[C@H]1COc2cccc(NCCO)c2S(=O)(=O)N1	1.5	/	-0.3	/	/	/	/	/	/	/
O=C(N[C@H](C(=O)N1CCC[C@H]1C(=O)NC1CCCC1)c1ccccc1)c1ccc(Cl)cc1Cl	-30.2	/	5.3	/	/	/	/	/	/	/
O=c1oc(C2(O)CCCCC2)cc2ccc(/C=C/c3ccc(F)cc3)cc12	63.2*	9.2	5.4	-18.9	6.5	7.4	25.9*	24.0	3.7	3.6
COc1ccc(CN(Cc2ccccn2)C(=O)CN2C(=O)C(C)Oc3ccccc32)cc1 (stereo unspecified)	51.8*	28.5	14.9	-11.5	-13.7	2.4	28.9*	49.2*	10.7	11.6
CCC(=O)c1ccc(OCC(=O)Nc2nc(-c3cccnc3)cs2)cc1	74.0*	21.8	19.4	0.3	-14.1	0.3	37.4*	55.3*	9.3	10.2
CS(=O)(=O)N1CCN(c2ccccc2NC(=S)NC(=O)c2ccco2)CC1	48.6*	-1.9	16.1	-20.2	-18.3	1.0	28.8*	44.3	8.9	7.7
COC(=O)c1cc2c(c3c4ccccc4n(S(=O)(=O)c4ccccc4)c13)C(=O)N(C)C2	-28.1	/	-0.3	/	/	/	/	/	/	/
O=C1N[C@@H](Cc2ccccc2)COC(=O)[C@H](Cc2ccc(F)cc2)CC/C=C/C[C@H]1CC(=O)N(CCO)Cc1ccccc1	65.7*	3.8	27.4	-2.2	3.9	10.8	17.1	26.4	4.9	3.5
O=C(NCCc1ccccc1)c1ccc2c(c1)S(=O)(=O)c1ccccc1C2=O	51.7*	24.4	16.4	-19.2	-25.0	5.1	20.9	46.1	7.0	5.7
CC1=C(C(=O)Nc2ccc(C(=O)N3CCN(c4cccc(Cl)c4)CC3)cc2)SCCO1	1.9	6.7	8.1	-11.0	-15.1	2.8	/	/	/	/
O=C(NCC1CCN(C(=O)C(=O)c2cc3ccccc3o2)CC1)c1ccc2c(c1)OCO2	-15.0	/	2.8	/	/	/	/	/	/	/
CCC(Oc1ccccc1)C(=O)Nc1cc(C(F)(F)F)ccc1N1CCOCC1 (stereo unspecified)	-4.7	25.6	1.0	-3.1	-4.8	8.5	/	/	/	/

Screens as filed in PubChem BioAssay.
